For the test, the target named is Methionine--tRNA ligase, mitochondrial (Homo sapiens) (UniProt Q96GW9). In words: inhibitors of human mitochondrial MetRS, late-stage follow-up, selectivity assay for T. brucei MetRS inhibitor project, biochemical, radioactivity, round 1 (AID 743061).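 Note: 0% = DMSO with full reaction and 100% = DMSO wells lacking tRNA.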 As to conditions: recombinant human mtMetRS, [3H]Met tRNA charging, at 1 µM, stronger effect = higher value. Summed up:
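System: human mitochondrial MetRS enzyme / Buffer or medium: pH 8.0 reaction buffer containing 2.5 mM ATP / Probe or stimulus: 240 nM [3H]methionine with bulk E. coli tRNA acceptor / Doses: 10 and 1 µM / Times: 15 min compound–enzyme preincubation, then 1 h reaction at room temperature / Detection: scintillation counts of TCA-precipitated charged tRNA on filters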
With `COc1ccc(NC(=O)C2CC(=O)n3c(nc4ccccc43)N2)cc1` (configuration not stated), the inhibition (as a rule, the drop in the measured response relative to a control, in per cent) is -2.67%.
The same measure for `CC(CC(=O)Nc1cccc(Br)c1)=NNC(=O)c1ccc(O)cc1O`: -24.6%.
The same measure for `COCCc1nc2ccc(C(=O)NCCc3nc4ccc(OC)cc4[nH]3)cc2o1`: -5.43%; for `O=C(Cn1cc(C(=O)C(=O)N2CCOCC2)c2ccccc21)NCc1ccccc1`: -5.05%.
The same measure for `CCCCn1c(CCNC(=O)c2ccc(F)cc2)nc2ccccc21`: 3.64%; for `Oc1c(Cl)cc(Cl)cc1CNc1nc2ccccc2[nH]1`: -0.2%; for `Cc1cccc(NC(=O)C2CC(=O)n3c(nc4ccccc43)N2)c1` (configuration not stated): 10.7%.
On to `O=C(Cn1cc(C(=O)c2ccccc2)c2ccccc21)Nc1cccc(C(F)(F)F)c1`, for which the inhibition is -2.29%.
The same measure for `O=C(NCc1nc2ccccc2[nH]1)C1=C[C@H](c2csc3ccccc23)C[C@H](OCCCCO)O1`: -9.21%; for `CCc1ccc2c(c1)c1nnc(SCC(=O)Nc3ccc4c(c3)OCO4)nc1n2C`: -9.7%; for `Cc1ccc(C(=O)NCCc2nc3ccccc3[nH]2)cc1[N+](=O)[O-]`: 0.93%.
The same measure for `O=C(CC=NOCc1ccc([N+](=O)[O-])cc1)Nc1ccc(Cl)cc1`: -13%; for `O=C(C(=O)N1CCOCC1)c1cn(CC(=O)N2CCCc3ccccc32)c2ccccc12`: 8.2%; for `CCN(CCc1nc2ccc(C)cc2[nH]1)C(=O)c1ccc2ncccc2c1`: -5.17%.
As for `Cc1cc2cc(C(=O)N3CCCC(c4nc5ccccc5[nH]4)C3)ccc2o1` (configuration not stated), the figure is -13.2%; as for `COc1ccc(OCC(O)CNC(=O)Nc2ccc(Cl)cc2)cc1` (configuration not stated), -6.26%.
As to `CC(C)c1nc2ccc(C(=O)N(C)CCc3nc4ccc(F)cc4[nH]3)cc2o1`, the inhibition is -1.54%.

The record behind these values is PubChem BioAssay AID743061 (The Scripps Research Institute Molecular Screening Center, 2013).
